Published values pooled from the literature.
Compare with care: the assays were run in different laboratories. ≈ marks a conversion by molar mass, not a printed value.

| Structure (SMILES) | tested on | assay | system | setting | endpoint | value |
| --- | --- | --- | --- | --- | --- | --- |
| CN(C(=O)/C=C/c1ccoc1)[C@@H]1CC[C@@]2(O)[C@H]3Cc4ccc(O)c5c4[C@@]2(CCN3CC2CC2)[C@H]1O5 | – | thermal pain | mouse | subcutaneous | ED50 | 0.046 mg/kg |
| CCC1(c2ccc(N)cc2)CCC(=O)NC1=O (stereo not shown) | DU-145 | cell growth or viability, CCK-8 | – | 48 h | IC50 | > 50 µM |
| COC(=O)c1cc(-c2cccc(NC(=O)Nc3ccc(Cl)cc3Cl)c2)on1 | Mycobacteroides abscessus | microbial growth, broth dilution | ATCC19977 | 48 h | MIC | > 64 µg/mL |
| CO[C@H]1/C=C/O[C@@]2(C)Oc3c(C)c(O)c4c(O)c(c(/C=N/N5CCN(C)CC5)c(O)c4c3C2=O)NC(=O)/C(C)=C\C=C\[C@H](C)[C@H](O)[C@@H](C)[C@@H](O)[C@@H](C)[C@H](OC(C)=O)[C@@H]1C | Mycobacteroides abscessus | microbial growth | ATCC19977 | – | MIC | 25 to 100 µg/mL (≈ 30.4 to 122 µM) |
| O=C(O)c1cn(C2CC2)c2cc(N3CCNCC3)c(F)cc2c1=O | Mycolicibacterium vaccae | microbial growth | IMET10670 | 5 µg/mL | inhibition zone | 41 mm |
| [H]/N=C(/N)N[C@H]1[C@H](O)[C@@H](O)[C@H](O[C@@H]2O[C@@H](C)[C@](O)(C=O)[C@H]2O[C@@H]2O[C@@H](CO)[C@H](O)[C@@H](O)[C@@H]2NC)[C@@H](N/C(N)=N\[H])[C@@H]1O | Mycobacteroides abscessus | microbial growth | ATCC19977 | – | MIC | 50 µg/mL (≈ 86 µM) |
| COCCOCOc1cc(OCc2cc(F)cc(F)c2)c(C(=O)/C=C/c2ccc(C(=O)O)cc2)cc1C12CC3CC(CC(C3)C1)C2 | Jurkat | cell growth or viability, ATP luminescence | – | 24 h | IC50 | 0.93 µM |
| N.N.[Cl][Pt][Cl] | PLC | cell growth or viability | – | 24 h | IC50 | 63.9 µM |
| COC(=O)c1cc(-c2cccc(NC(=O)Nc3cccc(Cl)c3)c2)on1 | Mycobacteroides abscessus | microbial growth, broth dilution | ATCC19977 | 48 h | MIC | > 64 µg/mL |
| Cn1cnc(Cn2c(=O)[nH]/c(=N\c3cc4cn(C)nc4cc3Cl)n(Cc3cc(F)c(F)cc3F)c2=O)n1 | Alphacoronavirus 1 | viral replication, inhibitor, qPCR | CRFK | – | EC50 | ~50 µM |
| COC(=O)c1cc(-c2cccc(NC(=S)Nc3ccc(C#N)cc3)c2)on1 | Mycobacteroides abscessus | microbial growth, broth dilution | ATCC19977 | 48 h | MIC | > 64 µg/mL |
| COCCOCOc1cc(O)c(-c2cc(-c3ccc(C(=O)O)cc3)n(-c3ccccc3)n2)cc1C12CC3CC(CC(C3)C1)C2 | Jurkat | cell growth or viability, ATP luminescence | – | 24 h | IC50 | 2.54 µM |
| COc1c2c(cc3c1OCO3)[C@]13C=C[C@H](OC)C[C@@H]1[N@](C2)C[C@H]3OC(=O)c1ccc2ccccc2c1 | MOLT-4 | cell growth or viability, WST-1 | – | – | IC50 | > 10 µM |
